From ChEMBL document CHEMBL5154772, “Biological Investigation of a Water-Soluble Isoginkgetin-Phosphate Analogue, Targeting the Spliceosome with In Vivo Antitumor Activity” (J Med Chem, 2022)

Key:
[1] = Toxicity in C57BL/6 mouse assessed as change in body weight at 50 mg/kg, ip administered as single dose and measured after 15 days (reference value: 23.5 to 24.2 g); format: organism-based; settings: in vivo, 360 h, time 15 day
How it was run: (§1)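 Female C57BL/6 mice given one IP injection of 100 µL, at 50, 100, 250 or 500 mg/kg in sterile PBS, two mice per dose; PBS-injected controls. Behaviour checked right after and at 30 min. Body weight recorded every 2–3 days for 15 days, then liver, spleen and kidneys weighed.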

[2] = Toxicity in C57BL/6 mouse assessed as change in body weight at 100 mg/kg, ip administered as single dose and measured after 15 days (reference value: 23.5 to 24.2 g); format: organism-based; settings: in vivo, 360 h, time 15 day; how it was run: as §1
[3] = Toxicity in C57BL/6 mouse assessed as change in spleen weight at 500 mg/kg, ip administered as single dose and measured after 15 days (reference value: 0.1 to 0.2 g); format: organism-based; settings: in vivo, 360 h, time 15 day; how it was run: as §1
[4] = Toxicity in C57BL/6 mouse assessed as change in kidney weight at 100 mg/kg, ip administered as single dose and measured after 15 days (reference value: 0.3 g); format: organism-based; settings: in vivo, 360 h, time 15 day; how it was run: as §1
[5] = system: HUVEC; assay: Antiproliferative activity against human HUVEC cells assessed as decrease in cell viability at 10 uM measured after 72 hrs by MTT based colorimetric assay; format: functional
[6] = Metabolic stability in human liver microsomes assessed as parent compound remaining incubated for 45 mins in presence of NADPH by HPLC-MS/MS analysis; format: ADME, Microsome; settings: read-out: Stability
How it was run: (§2)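 Incubation with mouse or human liver microsomes for 45 min, with or without NADPH. Remaining parent compound was quantified over time by HPLC-MS/MS and expressed as % remaining; intrinsic clearance is given in μL/min/mg protein.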

[7] = Metabolic stability in mouse liver microsomes assessed as parent compound remaining incubated for 45 mins in absence of NADPH by HPLC-MS/MS analysis; format: ADME, Microsome; settings: read-out: Stability; how it was run: as §2
[8] = Metabolic stability in human liver microsomes assessed as parent compound remaining incubated for 45 mins in absence of NADPH by HPLC-MS/MS analysis; format: ADME, Microsome; settings: read-out: Stability; how it was run: as §2
[9] = Metabolic stability in mouse liver microsomes assessed as intrinsic clearance incubated for 45 mins by HPLC-MS/MS analysis; format: ADME, Microsome; settings: read-out: CLH; how it was run: as §2
[10] = Stability in human plasma assessed as compound remaining incubated up to 2 hrs by HPLC-MS/MS analysis; format: ADME, cell-free; settings: read-out: Stability
How it was run: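 Incubation in mouse or human plasma for up to 2 h, with compound remaining expressed as a percentage.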

[11] = Plasma protein binding in mouse at 2 uM by rapid equilibrium dialysis based LC-MS/MS analysis; format: ADME, cell-free; settings: read-out: PPB (converted)
How it was run: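 Binding was measured at 2 μM in triplicate by rapid equilibrium dialysis (8K MWCO). Quantification was by UPLC-MS/MS on a phenyl column in positive ESI MRM mode (m/z 727>567), with an ammonium formate pH 5 / 1,5-DMHA mobile phase at 50 °C. Both unbound fraction (fu) and % bound are reported.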

[12] = target: Histamine H2 receptor (Homo sapiens) (UniProt P25021); assay: Antagonist activity at HRH2 (unknown origin) at 10 uM; format: functional; set-up: scale not given: the % may be the effect or the level left; settings: filed as antagonist
How it was run: (§3)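 Single-concentration safety screen at 10 μM across a 47-target panel. GPCRs were run in antagonist mode and enzymes in inhibitor mode.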

[13] = target: Delta-type opioid receptor (Homo sapiens) (UniProt P41143); assay: Antagonist activity at OPRD1 (unknown origin) at 10 uM; format: functional; set-up: scale not given: the % may be the effect or the level left; settings: filed as antagonist; how it was run: as §3
[14] = target: cGMP-inhibited 3',5'-cyclic phosphodiesterase 3A (Homo sapiens) (UniProt Q14432); assay: Inhibition of PDE3A (unknown origin) at 10 uM; how it was run: as §3
[15] = target: 3',5'-cyclic-AMP phosphodiesterase 4D (Homo sapiens) (UniProt Q08499); assay: Inhibition of PDE4D2 (unknown origin) at 10 uM; how it was run: as §3
[16] = Cmax in C57BL/6J mouse at 9.103 mg/kg, ip administered as single dose measured up to 24 hrs; format: ADME, organism-based; set-up: time < 24 hrs, dose 9.103 mg/kg, route ip; settings: in vivo
How it was run: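 Single intraperitoneal dose in male C57BL/6J mice (12 per route). Tail-vein blood was collected under sodium heparin for plasma, with 3 mice sampled at each pair of times: 0.083/2, 0.25/4, 0.5/8 and 1/24 h. F denotes bioavailability.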

[17] = Tmax in C57BL/6J mouse at 0.711 mg/kg, iv administered as single dose measured up to 24 hrs; format: ADME, organism-based; settings: in vivo
How it was run: (§4)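 Single intravenous dose. Mice were male C57BL/6J, 12 per route; tail-vein blood was collected under sodium heparin, with 3 mice sampled at each pair of times (0.083/2, 0.25/4, 0.5/8, 1/24 h). Dogs were male beagles (n=3); jugular blood was collected under K2 EDTA predose and at 0.083, 0.25, 0.5, 1, 2, 4, 6, 8 and 24 h. Plasma was prepared from the samples.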

[18] = Half life in C57BL/6J mouse at 0.711 mg/kg, iv administered as single dose measured up to 24 hrs; format: ADME, organism-based; settings: in vivo; how it was run: as §4
[19] = Total clearance in C57BL/6J mouse at 9.103 mg/kg, ip administered as single dose measured up to 24 hrs; format: ADME, organism-based; settings: in vivo
How it was run: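 Male C57BL/6J mice, single IP dose. Tail-vein blood into sodium heparin for plasma. Twelve mice per route, three per pair of time points: 0.083 and 2 h, 0.25 and 4 h, 0.5 and 8 h, 1 and 24 h. Parameters derived from plasma concentration–time data.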

[20] = Oral bioavailability in C57BL/6J mouse at 9.103 mg/kg administered as single dose measured up to 24 hrs; format: ADME, organism-based; settings: in vivo
[21] = MRT(0 to t) in C57BL/6J mouse at 0.711 mg/kg, iv administered as single dose measured up to 24 hrs; format: ADME, organism-based; settings: in vivo; how it was run: as §4
[22] = AUC(0 to t) in C57BL/6J mouse at 0.711 mg/kg, iv administered as single dose measured up to 24 hrs; format: ADME, organism-based; set-up: dose 0.711 mg/kg, time < 24 hrs, route iv; settings: in vivo; how it was run: as §4
[23] = Toxicity in C57BL/6 mouse assessed as change in body weight at 250 mg/kg, ip administered as single dose and measured after 15 days (reference value: 23.5 to 24.2 g); format: organism-based; settings: in vivo, 360 h, time 15 day; how it was run: as §1
[24] = Toxicity in C57BL/6 mouse assessed as change in body weight at 500 mg/kg, ip administered as single dose and measured after 15 days (reference value: 23.5 to 24.2 g); format: organism-based; settings: in vivo, 360 h, time 15 day; how it was run: as §1
[25] = Toxicity in C57BL/6 mouse assessed as change in liver weight at 100 mg/kg, ip administered as single dose and measured after 15 days (reference value: 1.2 to 1.3 g); format: organism-based; settings: in vivo, 360 h, time 15 day; how it was run: as §1
[26] = Toxicity in C57BL/6 mouse assessed as change in kidney weight at 50 mg/kg, ip administered as single dose and measured after 15 days (reference value: 0.3 g); format: organism-based; settings: in vivo, 360 h, time 15 day; how it was run: as §1
[27] = Acute toxicity in C57BL/6 mouse assessed as mortality at 500 mg/kg, ip administered as single dose and measured after 15 days; format: organism-based; settings: in vivo, 360 h, time 15 day
How it was run: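 Single intraperitoneal injection (100 µL) into female C57BL/6 mice, with IP2 diluted in sterile PBS at 50, 100, 250 or 500 mg/kg; PBS-treated controls. Behaviour watched right after and at 30 min. Body weight followed every 2–3 days for 15 days. Euthanasia criterion was weight loss ≥20%. Liver, spleen and kidney weights taken at day 15.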

Chain of cGMP-inhibited 3',5'-cyclic phosphodiesterase 3A (Homo sapiens) (Q14432 whole entry): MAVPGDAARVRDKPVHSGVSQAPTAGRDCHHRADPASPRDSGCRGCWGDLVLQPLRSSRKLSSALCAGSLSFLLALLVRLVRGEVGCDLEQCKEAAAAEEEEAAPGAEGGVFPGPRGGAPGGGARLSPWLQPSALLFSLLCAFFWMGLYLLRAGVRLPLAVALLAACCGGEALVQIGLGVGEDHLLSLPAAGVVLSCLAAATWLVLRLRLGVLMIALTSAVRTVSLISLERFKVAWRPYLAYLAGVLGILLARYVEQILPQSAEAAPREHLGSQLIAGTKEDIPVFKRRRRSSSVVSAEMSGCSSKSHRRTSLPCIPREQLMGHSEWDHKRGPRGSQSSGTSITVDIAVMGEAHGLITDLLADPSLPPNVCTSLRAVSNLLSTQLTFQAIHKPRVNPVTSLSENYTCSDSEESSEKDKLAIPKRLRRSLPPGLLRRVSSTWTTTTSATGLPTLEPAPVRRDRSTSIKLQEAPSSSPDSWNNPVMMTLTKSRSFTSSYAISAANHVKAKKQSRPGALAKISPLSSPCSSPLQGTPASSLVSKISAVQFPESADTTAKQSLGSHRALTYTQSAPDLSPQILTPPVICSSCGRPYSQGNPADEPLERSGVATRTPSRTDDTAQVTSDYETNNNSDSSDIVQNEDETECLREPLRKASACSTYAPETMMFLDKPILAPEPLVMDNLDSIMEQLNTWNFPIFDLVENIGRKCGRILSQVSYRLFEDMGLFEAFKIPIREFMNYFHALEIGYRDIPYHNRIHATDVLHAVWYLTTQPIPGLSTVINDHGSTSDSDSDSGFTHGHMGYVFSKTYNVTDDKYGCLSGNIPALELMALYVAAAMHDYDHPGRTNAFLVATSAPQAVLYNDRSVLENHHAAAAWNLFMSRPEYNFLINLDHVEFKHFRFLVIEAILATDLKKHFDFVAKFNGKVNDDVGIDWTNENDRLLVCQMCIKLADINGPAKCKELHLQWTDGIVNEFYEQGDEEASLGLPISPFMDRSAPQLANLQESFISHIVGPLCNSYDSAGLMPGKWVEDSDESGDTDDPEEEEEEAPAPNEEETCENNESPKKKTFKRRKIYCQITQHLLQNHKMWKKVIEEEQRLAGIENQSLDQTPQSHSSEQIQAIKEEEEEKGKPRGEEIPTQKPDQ
Chain of Delta-type opioid receptor (Homo sapiens) (P41143 whole entry): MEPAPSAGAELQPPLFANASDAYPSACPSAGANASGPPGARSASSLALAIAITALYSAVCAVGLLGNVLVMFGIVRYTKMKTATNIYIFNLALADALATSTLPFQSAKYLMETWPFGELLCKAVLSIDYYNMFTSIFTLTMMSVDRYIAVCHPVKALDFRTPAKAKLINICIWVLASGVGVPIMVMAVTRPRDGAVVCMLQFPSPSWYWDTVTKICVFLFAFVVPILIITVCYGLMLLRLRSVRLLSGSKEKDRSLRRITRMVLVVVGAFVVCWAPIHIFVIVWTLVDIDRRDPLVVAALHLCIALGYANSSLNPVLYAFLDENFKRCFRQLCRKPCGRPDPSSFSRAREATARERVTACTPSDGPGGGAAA
Chain of Histamine H2 receptor (Homo sapiens) (P25021 whole entry): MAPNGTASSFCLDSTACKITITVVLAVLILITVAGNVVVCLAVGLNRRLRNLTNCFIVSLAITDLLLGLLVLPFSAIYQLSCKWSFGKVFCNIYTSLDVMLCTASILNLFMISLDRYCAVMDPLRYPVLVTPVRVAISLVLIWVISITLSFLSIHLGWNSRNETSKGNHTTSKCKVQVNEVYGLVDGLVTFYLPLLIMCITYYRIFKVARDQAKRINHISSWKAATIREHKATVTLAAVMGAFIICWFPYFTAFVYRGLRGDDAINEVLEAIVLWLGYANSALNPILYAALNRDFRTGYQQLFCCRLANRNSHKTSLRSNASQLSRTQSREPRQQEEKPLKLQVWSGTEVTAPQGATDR
Chain of 3',5'-cyclic-AMP phosphodiesterase 4D (Homo sapiens) (Q08499 whole entry): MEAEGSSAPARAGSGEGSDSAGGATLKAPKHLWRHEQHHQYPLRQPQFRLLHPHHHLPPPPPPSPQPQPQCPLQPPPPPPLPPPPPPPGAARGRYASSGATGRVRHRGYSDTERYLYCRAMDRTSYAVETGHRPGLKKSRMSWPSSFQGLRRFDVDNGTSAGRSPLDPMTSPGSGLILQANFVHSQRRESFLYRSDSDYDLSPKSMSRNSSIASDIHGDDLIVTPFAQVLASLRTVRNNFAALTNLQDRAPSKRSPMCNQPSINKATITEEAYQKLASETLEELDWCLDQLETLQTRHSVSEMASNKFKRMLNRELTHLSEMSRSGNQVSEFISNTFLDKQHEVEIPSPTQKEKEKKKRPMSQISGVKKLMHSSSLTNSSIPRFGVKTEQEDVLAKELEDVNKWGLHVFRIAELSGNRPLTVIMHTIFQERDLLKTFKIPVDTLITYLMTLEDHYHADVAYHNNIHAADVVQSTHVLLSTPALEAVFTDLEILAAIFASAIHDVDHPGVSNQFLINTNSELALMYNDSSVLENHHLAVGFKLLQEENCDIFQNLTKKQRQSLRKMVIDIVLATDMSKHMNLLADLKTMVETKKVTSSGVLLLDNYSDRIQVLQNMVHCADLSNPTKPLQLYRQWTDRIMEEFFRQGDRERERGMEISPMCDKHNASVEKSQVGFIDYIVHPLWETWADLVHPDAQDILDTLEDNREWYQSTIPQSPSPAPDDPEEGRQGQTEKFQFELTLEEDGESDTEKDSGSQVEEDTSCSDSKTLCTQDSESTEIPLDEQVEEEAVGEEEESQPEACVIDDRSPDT

## COc1ccc(-c2cc(=O)c3c(O)cc(OP(=O)([O-])[O-])c(-c4cc(-c5cc(=O)c6c(O)cc(OP(=O)([O-])[O-])cc6o5)ccc4OC)c3o2)cc1.[Na+].[Na+].[Na+].[Na+]
[1]
  Activity: 19.5 g
[2]
  Activity: 19.5 g
[3]
  Activity: 0.1 g
[4]
  Activity: 0.2 g
[5]
  Activity: 25%
[6]
  remaining at 0.75 h: 60.8%
[7]
  remaining at 0.75 h: 72.4%
[8]
  remaining at 0.75 h: 64.7%
[9]
  microsomal CLint: 8 µL/min/mg
[10]
  remaining at 2 h: 94.1%
[11]
  fraction unbound at 2 µM: 0.019
[12]
  Activity: 40%
[13]
  Activity: 53%
[14]
  inhibition: 84.8%
[15]
  inhibition: 87.2%
[16]
  Cmax: 2080 ng/mL
[17]
  Tmax: 5 min
[18]
  half-life: 66 min
[19]
  CL/F: 154 mL/min/kg
[20]
  bioavailability: 86%
[21]
  MRT last at 24 h: 54 min
[22]
  AUC(0-t) at 24 h: 88.8 ng·h/mL
[23]
  Activity: 19.1 g
[24]
  Activity: 20.4 g
[25]
  Activity: 1 g
[26]
  Activity: 0.3 g
[27]
  Activity: Non-Toxic
